Screens deposited in PubChem BioAssay by several laboratories.
Sampled rows, rich in hits. Any-hit rate of the full collection: about 9.4%.
CSC inhib: cancer stem cell inhibition | cancer stem cell-like cells viability, luminescence | inhibition, % at 7.5 µM | 300,000 compounds, 1.1% hits | AID 2717; in the data active means inhibition above about 75%; inconclusive means no clear call, values can overlap the other calls; tested in HMLE shEcad cells
Beta apoptosis: blocks beta cell apoptosis; AID 435005; 300,000 compounds, 0.8% hits; protection from apoptosis, % (no concentration beside the values); INS-1E cytokine-induced death, ATP luminescence, 48 h; percent of positive-control rescue, neutral wells zero;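 active means Every replicate reaches about 75%, or at least half do and their mean reaches it too, limit read from the data; inconclusive means At least half of replicates reach the limit but their mean does not; inactive means Under half of replicates reach the limit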;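 further: higher means more ATP so stronger rescue from cytokine killing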
Mdm2-MdmX inh: disrupts the human Mdm2-MdmX interaction; O15151+Q00987; SaOS-2 split-luciferase Mdm2/MdmX complementation, luminescence; inhibition, % at 8 µM; 330,000 compounds, 3% hits; AID 485346;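 active means inhibition of at least 50% at 8 µM in the primary screen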
Target sequence (O15151 whole entry, looked up): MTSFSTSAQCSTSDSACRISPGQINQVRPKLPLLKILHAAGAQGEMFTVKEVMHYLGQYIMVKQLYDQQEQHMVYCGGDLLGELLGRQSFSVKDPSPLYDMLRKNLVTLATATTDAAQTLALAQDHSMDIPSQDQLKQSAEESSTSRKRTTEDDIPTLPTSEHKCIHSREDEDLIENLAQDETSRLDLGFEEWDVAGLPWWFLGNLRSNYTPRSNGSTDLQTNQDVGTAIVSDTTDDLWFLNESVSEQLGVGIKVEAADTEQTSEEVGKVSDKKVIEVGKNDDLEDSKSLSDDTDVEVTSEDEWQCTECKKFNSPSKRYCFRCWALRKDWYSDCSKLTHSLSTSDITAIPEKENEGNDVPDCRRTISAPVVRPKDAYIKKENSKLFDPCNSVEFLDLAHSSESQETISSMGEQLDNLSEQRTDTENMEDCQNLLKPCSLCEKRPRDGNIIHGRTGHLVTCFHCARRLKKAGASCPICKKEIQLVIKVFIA
Target sequence (Q00987 whole entry, looked up): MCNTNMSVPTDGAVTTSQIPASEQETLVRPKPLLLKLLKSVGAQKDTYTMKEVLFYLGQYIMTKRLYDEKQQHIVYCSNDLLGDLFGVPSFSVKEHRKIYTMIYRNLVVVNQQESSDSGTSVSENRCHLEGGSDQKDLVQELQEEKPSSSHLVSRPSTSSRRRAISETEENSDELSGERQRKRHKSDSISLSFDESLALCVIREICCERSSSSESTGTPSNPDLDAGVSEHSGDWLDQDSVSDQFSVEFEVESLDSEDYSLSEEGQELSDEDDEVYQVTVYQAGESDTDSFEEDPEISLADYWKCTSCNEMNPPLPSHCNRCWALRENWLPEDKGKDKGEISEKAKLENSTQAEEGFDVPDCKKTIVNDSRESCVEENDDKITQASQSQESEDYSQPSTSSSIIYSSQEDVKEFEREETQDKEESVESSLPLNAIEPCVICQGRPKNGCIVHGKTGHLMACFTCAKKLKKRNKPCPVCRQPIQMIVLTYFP
L major viab: inhibitors of Leishmania major promastigote growth | Leishmania major promastigotes, resazurin fluorescence viability | inhibition, % at 10 µM | 200,000 compounds, 9% hits | AID 1063; in the data active means inhibition above about 50%;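 further: promastigotes grown with compound for 44 hours at 28 °C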
SKKanGAS inh: SKKanGAS growth inhibition | 300,000 compounds, 1.3% hits | inhibition, % at 7.5 µM | S. pyogenes SKKanGAS, kanamycin growth, BacTiter-Glo, 6 h | AID 1662;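 active means mean replicate score, as percent of positive control median, at least 50; inconclusive means mean below 50 but one replicate at or above 50; inactive means mean and every replicate below 50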;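 further: strain carries kanamycin resistance gene driven by streptokinase promoter and grows in 40 µg/ml kanamycin; loss of luminescence reflects streptokinase promoter inhibition or plain growth inhibition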
T cruzi repl: blocks replication of Trypanosoma cruzi | T. cruzi beta-gal in NIH3T3, luminescence, 90 h | 300,000 compounds, 1.4% hits | AID 1885 | inhibition, % (concentration not given with the values);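 active means mean inhibition across valid replicates above about 55%, limit read from the data; inconclusive means mean below that limit but half or more replicates reach it; inactive means mean below it, under half of replicates reach it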;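 further: signal also drops with host cell toxicity which is not excluded here; higher percent means less beta-gal luminescence so fewer parasites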
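System: mouse NIH/3T3 fibroblasts infected with β-gal-expressing T. cruzi Tulahuen C4 / Input: NIH/3T3 cells, 5,000 per well / Buffer or medium: Low-serum DMEM with 2% FBS / Probe or stimulus: 5000 reporter trypomastigotes per well / Schedule: ≥90 h infection period, 3 h prior cell attachment / Measured by: GalScreen luminescence, 60 min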
A number is an active result; - = inactive; ? = inconclusive; . = no result given.

SMILES | CSC inhib | Beta apoptosis | Mdm2-MdmX inh | L major viab | SKKanGAS inh | T cruzi repl
COc1ccc(Cl)cc1C(=O)Nc1nc(C)cc(C)n1 | . | . | - | . | - | -
CCOC(=O)c1cc2c(=O)n3ccccc3nc2n(C(C)C)c1=NC(=O)c1c(-c2c(F)cccc2Cl)noc1C | - | - | - | 99 | - | 58
CC1CCc2nc(NC(=O)C3CC3)sc2C1 (stereo not given) | - | - | - | - | - | -
O=C1c2ccccc2NC(c2c(Cl)cccc2Cl)N1Cc1ccccc1 (stereo not given) | - | - | - | 56 | - | -
C=CCn1c(COc2ccc(OC)cc2)nc2ccccc21 | - | - | - | . | - | -
O=C(NCc1ccc2c(c1)OCO2)c1ccc(CN2CCc3ccccc3C2)cc1 | - | - | - | - | - | -
N#Cc1c(NC(=O)c2ccc(Cn3cc(Br)cn3)o2)sc2c1CCCCC2 | 106 | - | - | - | - | -
O=C(CCCCn1c(=O)[nH]c2ccccc2c1=O)N1CCN(c2cccc(C(F)(F)F)c2)CC1 | - | . | - | 82 | - | -
CSCc1nnc(NC(=O)c2ccc(S(=O)(=O)N(CC(C)C)CC(C)C)cc2)o1 | . | . | . | 79 | 80 | -
CC1(C)CC(n2c(NCCO)nc3c(c2=O)C2(CCCC2)Cc2ccccc2-3)CCO1 (stereo not given) | . | . | - | 100 | - | -
Nc1nc(SCC(=O)Nc2cccc(Oc3ccccc3)c2)n[nH]1 | - | - | - | 56.4 | - | -
COc1cc([N+](=O)[O-])c(N2CCOCC2)c([N+](=O)[O-])c1OC | - | - | - | - | - | 75.4
Cc1cc2cc3c(cc2nc1SCC(=O)N1CCCC1)OCCO3 | . | . | - | . | - | -
Cc1ccc(C(=O)O/N=C(\N)c2cccnc2)cc1[N+](=O)[O-] | - | - | - | - | - | -
CCOC(=O)c1ccc(NC(=O)CC2S/C(=N/N=C/c3c[nH]c4ccccc34)NC2=O)cc1 (stereo not given) | 88.4 | - | - | 62.4 | 65.1 | -
Cn1c(=O)n(C)c2cc(NC(=O)c3ccc(F)cc3)c(Br)cc21 | - | - | - | . | - | -
COc1ccc(NC(=O)CSc2nc(O)cc(=O)n2-c2ccccc2)cc1 | - | - | - | . | 88.3 | -
COc1ccc(-n2cc(CN(C)CCO)c(-c3cccc(F)c3)n2)cc1 | - | - | - | - | - | -
Cc1ccc(S(=O)(=O)N2CCC(C(=O)N[C@@H](Cc3ccccc3)C(=O)O)CC2)cc1 | - | - | - | 54 | - | -
CC(=O)Nc1cccc(C(=O)OCC(=O)NNC(=O)c2cccs2)c1 | - | - | - | . | - | -
N/C(Cc1cccc2ccccc12)=N\OC(=O)c1ccccc1F | - | - | - | . | - | -
CCSc1ncc(/C=N/Nc2ccc(F)cc2)n1C | - | - | - | 68.7 | - | -
Cc1ccc(NC(=O)CSc2nc(-c3ccco3)cc(C(F)(F)F)n2)cc1C | . | - | - | - | - | -
COc1ccc2[nH]cc(C(=O)CN3CCN(C/C=C/c4ccccc4)CC3)c2c1 | . | . | . | 98 | . | .
CCCN(CCC)C(=O)C1CCCN1S(=O)(=O)c1cccc2nsnc12 (stereo not given) | - | - | - | . | - | -
SMILES | CSC inhib | Beta apoptosis | Mdm2-MdmX inh | L major viab | SKKanGAS inh | T cruzi repl
CC(C)Cc1csc(NC(=O)c2ccc(F)cc2)c1C(=O)O | 121 | - | - | - | - | -
CCOC(=O)C1=C(C)Nc2nnnn2C1c1ccc(OC)c(Br)c1 (stereo not given) | - | - | - | 91 | - | -
O=C(C[C@H]1C/C=C\CC[C@H](Cc2ccc(F)cc2)C(=O)OC[C@H]2CCCN2C1=O)NCCO | - | - | - | . | . | .
CCCCCCC[N+](CC)(CC)CCCCc1ccc(Cl)cc1 | - | 114.0 | - | . | . | .
O=c1c2c(nc3c(-c4ccc(Cl)cc4)c[nH]n13)CCC2 | - | - | - | - | 65.7 | -
CCC(C)n1c(SCC(=O)Nc2ccccc2C(F)(F)F)nc2ccsc2c1=O (stereo not given) | - | - | - | 96 | - | -
O=C(c1ccc2c3c(cccc13)CC2)C1CCCN(Cc2ccccn2)C1 (stereo not given) | - | - | - | 64.5 | 69.4 | -
CCOC(=O)c1ccc(Oc2c(C)oc3c(CN4CCN(C)CC4)c(O)ccc3c2=O)cc1 | - | - | - | 100 | - | ?
CCCCn1c(=O)[nH]c2nc3cc(N)ccc3nc2c1=O | - | - | . | - | . | .
COc1ccc(OC)c(-c2csc(NC(=O)c3ccc(F)cc3)n2)c1 | 86 | - | - | . | - | -
CC(C)c1ccc(N(CC(=O)NCc2ccco2)C(=O)CCC(=O)Nc2nccs2)cc1 | - | - | - | . | - | -
O=C(Cn1c(=O)cnc2ccccc21)N1CCN(S(=O)(=O)c2cccc([N+](=O)[O-])c2)CC1 | - | - | - | . | - | -
N[C@@H](Cc1ccccc1)C(=O)N1CCC(C(=O)NCC(=O)NCC(=O)O)CC1 | - | - | - | . | - | -
O=C(CN1C(=O)c2ccccc2S1(=O)=O)c1cccc(Br)c1 | - | - | - | . | - | -
CC/C(=N\NC(=S)Nc1cccc(C)c1)c1ccccc1 | - | - | - | - | 61.6 | -
CC1CCCCC1NC(=O)CCn1ccc2cc(S(=O)(=O)N3CCCC3)ccc21 (stereo not given) | - | . | - | . | 50.2 | -
Cc1cc(C)c(C)c(S(=O)(=O)N2CCN(c3ncnc4ccccc34)CC2)c1C | - | 104 | - | . | . | .
CCC1CCC2(CC1)NC(=O)N(CC(=O)Nc1cc(C)on1)C2=O (stereo not given) | - | - | - | 62 | - | -
CCC(=O)NC(=S)Nc1cccc(Cl)c1N1CCCCC1 | 85 | - | - | - | - | -
O=C(CN(c1cccc(Cl)c1)S(=O)(=O)c1ccc(Cl)cc1)NCc1ccccn1 | - | - | - | . | - | -
C=CCc1cc(Cl)ccc1OCCNCCCOC | - | - | - | 100 | - | -
Cc1ccccc1N1CCN(C(=O)c2ccc(Oc3ccc(C(F)(F)F)cn3)cc2)CC1 | 87.3 | - | - | - | - | 58.3
Cc1sc2ncnc(N3CCC(C(=O)Nc4ccc(Cl)cc4Cl)CC3)c2c1C | - | - | - | . | 50 | -
Cc1cc(C)nc(/N=C(\N)Nc2ccc(S(=O)(=O)Nc3nc(C)cc(C)n3)cc2)n1 | - | - | - | - | - | -
COc1cc(CNCCNC(=O)c2nonc2N)ccc1OCc1ccc(Cl)nc1 | - | - | - | - | - | -
SMILES | CSC inhib | Beta apoptosis | Mdm2-MdmX inh | L major viab | SKKanGAS inh | T cruzi repl
O=C(CCC1CCN(C(=O)c2cc(C(F)(F)F)ccc2Cl)CC1)NC1CC1 | - | - | - | . | - | -
Cc1cc(C)nc(SCc2ccc(C(=O)N/N=C/c3ccccn3)cc2)n1 | - | - | - | 90.9 | - | -
Cc1nn2c(COc3ccc(NC(=O)C(C)C)cc3)nnc2c2ccccc12 | - | - | - | - | 102 | -
O=C(c1cc(COc2ccc3ncccc3c2)on1)N1CCCC1 | - | - | - | . | - | -
O=C(CN1C(=O)NC2(CCCC2)C1=O)Nc1cc(Cl)ccc1N1CCOCC1 | - | - | - | . | - | -
Brc1ccccc1CN1CCC(N2CCCCC2)CC1 | - | - | - | 100 | - | -
Cc1nn(C)c(C)c1/C=C/C(=O)c1cccs1 | - | - | - | 72 | - | -
